Measured values from ChEMBL document CHEMBL3808283, “Biological Characterization and in Vivo Assessment of the Activity of a New Synthetic Macrocyclic Antifungal Compound” (J Med Chem, 2016).
Values after ≈ are worked out from the molar mass of the structure shown. Active and inactive are the calls of the source. The rule behind the calls is not given here.

Key:
Pichia kudriavzevii [1] = assay: Antifungal activity against Candida krusei 193T measured at 24 hrs by broth dilution assay; type: functional
Procedure, shortened: (§1)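 EUCAST broth microdilution, including the update for non-fermenting yeasts (Cryptococcus, Geotrichum), on clinical and reference yeast isolates. Incubated at 37 °C and read at 24, 48 and 72 h. MIC taken as the lowest concentration with no visible growth. For Cryptococcus and Geotrichum, MICs were read only once growth was visible in the control row.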

Candida albicans [2] = assay: Upregulation of TAC1 gene expression in Candida albicans SC5314 at 3 uM after 45 mins by microarray method relative to control; type: functional
Procedure, shortened: (§2)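 Log-phase C. albicans SC5314 in liquid YEPD exposed to 3 µM final for 15 or 45 min; untreated controls taken at the same time points. Three biological replicates. RNA extracted by glass-bead/phenol-chloroform method and integrity checked. One-color Cy3-labeled cRNA (600 ng) hybridized 17 h at 65 °C to 8 × 15K arrays. Expression expressed as fold change versus control.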

Candida albicans [3] = assay: Upregulation of ARE2 gene expression in Candida albicans SC5314 at 3 uM after 15 mins by microarray method relative to control; type: functional; procedure, shortened: as §2
Candida albicans [4] = assay: Upregulation of orf19.3378 gene expression in Candida albicans SC5314 at 3 uM after 45 mins by microarray method relative to control; type: functional
Procedure, shortened: (§3)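 Log-phase cultures in liquid YEPD were exposed to 3 µM compound (final) for 15 or 45 min, with untreated controls sampled at the same times, in three biological replicates. Total RNA was extracted by glass-bead/phenol-chloroform disruption and integrity-checked. One-color Cy3-labelled cRNA (600 ng) was hybridized for 17 h at 65 °C to 8 × 15K arrays, and fold change was taken versus control.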

Magnusiomyces capitatus [5] = assay: Fungicidal activity against Geotrichum capitatum at 40 uM measured at 48 hrs by time kill assay; type: functional
Procedure, shortened: (§4)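 EUCAST broth microdilution at 37 °C. From wells at MIC, 2×, 4× and 8× MIC, 10 µL aliquots were taken, serially 10-fold diluted in saline and plated on Sabouraud dextrose agar. Plates were incubated at 37 °C for 24/48 h, and 48 h for Cryptococcus and Geotrichum. Done in duplicate, detection limit 10 CFU/mL. A drop of at least 3 Log10 CFU/mL from the initial inoculum in 24 h counts as fungicidal; a smaller drop counts as fungistatic.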

Nakaseomyces glabratus = assay: Antifungal activity against Candida glabrata 70 measured at 48 hrs by broth dilution assay; type: functional; settings: Nakaseomyces glabratus, 70, 48 h; procedure, shortened: as §1
Candida albicans [6] = assay: Antifungal activity against Candida albicans 15T up to 96 hrs by broth dilution assay; type: functional, organism-based
Candida albicans [7] = assay: Upregulation of orf19.1887 gene expression in Candida albicans SC5314 at 3 uM after 45 mins by microarray method relative to control; type: functional; procedure, shortened: as §3
Candida albicans [8] = assay: Upregulation of orf19.6873.1 gene expression in Candida albicans SC5314 at 3 uM after 15 mins by microarray method relative to control; type: functional; procedure, shortened: as §3
Candida albicans [9] = assay: Antifungal activity against Candida albicans 53T measured at 24 hrs by broth dilution assay; type: functional; procedure, shortened: as §1
Magnusiomyces capitatus [10] = assay: Antifungal activity against Geotrichum capitatum measured at 48 hrs by broth dilution assay; type: functional; procedure, shortened: as §1
Candida parapsilosis [11] = assay: Antifungal activity against Candida parapsilosis 64E measured at 72 hrs by broth dilution assay; type: functional; settings: Lodderomyces parapsilosis; procedure, shortened: as §1
Candida albicans [12] = assay: Antifungal activity against Candida albicans ATCC 60193 measured at 72 hrs by broth dilution assay; type: functional; settings: ATCC 60193, 72 h; procedure, shortened: as §1
Candida albicans [13] = assay: Upregulation of IFU5 gene expression in Candida albicans SC5314 at 3 uM after 45 mins by microarray method relative to control; type: functional; procedure, shortened: as §2
Candida albicans [14] = assay: Antifungal activity against Candida albicans 15T measured at 48 hrs by broth dilution assay; type: functional; procedure, shortened: as §1
Candida albicans [15] = assay: Upregulation of FCR1 gene expression in Candida albicans SC5314 at 3 uM after 45 mins by microarray method relative to control; type: functional; procedure, shortened: as §2
Candida albicans [16] = assay: Upregulation of CDR2 gene expression in Candida albicans SC5314 at 3 uM after 15 to 45 mins by qRT-PCR method; type: functional, organism-based
Procedure, shortened: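 Log-phase C. albicans treated at 3 µM. RNA extracted with glass-bead disruption, then DNase-treated (10 µg per preparation). Target gene CT values were normalized to an endogenous reference. Fold change calculated as mean normalized expression of samples relative to a selected control.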

Pichia kudriavzevii [17] = assay: Ratio of MIC at 24 hrs to MIC at 48 hrs for Candida krusei ATCC 14243; type: functional
Procedure, shortened: (§5)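 MICs by EUCAST broth microdilution, with the update for non-fermenting yeasts, incubated at 37 °C. Read at 24, 48 and 72 h as the lowest concentration preventing visible growth.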

Candida parapsilosis [18] = assay: Antifungal activity against Candida parapsilosis ATCC 34136 measured at 24 hrs by broth dilution assay; type: functional; settings: Lodderomyces parapsilosis, ATCC 34136, 24 h; procedure, shortened: as §1
Pichia kudriavzevii [19] = assay: Antifungal activity against Candida krusei ATCC 14243 measured at 48 hrs by broth dilution assay; type: functional; settings: ATCC 14243, 48 h; procedure, shortened: as §1
Pichia kudriavzevii [20] = assay: Antifungal activity against Candida krusei ATCC 14243 measured at 24 hrs by broth dilution assay; type: functional; settings: ATCC 14243, 24 h; procedure, shortened: as §1
Candida albicans [21] = assay: Antifungal activity against Candida albicans ATCC 60193 up to 96 hrs by broth dilution assay; type: functional
Candida albicans [22] = assay: Antifungal activity against Candida albicans 4T measured at 48 hrs by broth dilution assay; type: functional; procedure, shortened: as §1
Candida albicans [23] = assay: Upregulation of CRZ2 gene expression in Candida albicans SC5314 at 3 uM after 15 mins by microarray method relative to control; type: functional; procedure, shortened: as §2
Candida tropicalis [24] = assay: Ratio of MIC at 24 hrs to MIC at 48 hrs for Candida tropicalis 86E; type: functional; procedure, shortened: as §5
Candida albicans [25] = assay: Antifungal activity against Candida albicans 4T measured at 72 hrs by broth dilution assay; type: functional; procedure, shortened: as §1
Candida tropicalis [26] = assay: Fungicidal activity against Candida tropicalis 86E assessed as reduction in CFU at 20 uM measured at 24 hrs by time kill assay relative to control; type: functional; procedure, shortened: as §4
Candida parapsilosis [27] = assay: Ratio of MIC at 24 hrs to MIC at 48 hrs for Candida parapsilosis ATCC 34136; type: functional; procedure, shortened: as §5
Magnusiomyces capitatus [28] = assay: Antifungal activity against Geotrichum capitatum up to 96 hrs by broth dilution assay; type: functional
Candida parapsilosis [29] = assay: Antifungal activity against Candida parapsilosis 81E measured at 72 hrs by broth dilution assay; type: functional; settings: Lodderomyces parapsilosis; procedure, shortened: as §1
Candida albicans [30] = assay: Upregulation of CDR1 gene expression in Candida albicans SC5314 at 3 uM after 45 mins by microarray method relative to control; type: functional; procedure, shortened: as §2
Candida albicans [31] = assay: Upregulation of orf19.4907 gene expression in Candida albicans SC5314 at 3 uM after 45 mins by microarray method relative to control; type: functional; procedure, shortened: as §3
Candida albicans [32] = assay: Upregulation of CDR1 gene expression in Candida albicans SC5314 at 3 uM after 15 mins by microarray method relative to control; type: functional; procedure, shortened: as §2
Candida parapsilosis [33] = assay: Antifungal activity against Candida parapsilosis ATCC 34136 measured at 72 hrs by broth dilution assay; type: functional; settings: Lodderomyces parapsilosis, ATCC 34136, 72 h; procedure, shortened: as §1
Candida albicans [34] = assay: Upregulation of orf19.3089 gene expression in Candida albicans SC5314 at 3 uM after 15 mins by microarray method relative to control; type: functional; procedure, shortened: as §3
[35] = Antifungal activity against Geotrichum silvicola measured at 72 hrs by broth dilution assay; type: functional; procedure, shortened: as §1

SMILES: C/C=C/CNC(=N)NCCCCCCCCN1CCCCCCCCNC(=N)NC1=O
- MIC (Pichia kudriavzevii [1]): 10 µM (≈ 4.36 µg/mL)
- fold change (FC) (Candida albicans [2]): 3.38
- fold change (FC) (Candida albicans [3]): 2.11
- fold change (FC) (Candida albicans [4]): 3.52
- Activity (Magnusiomyces capitatus [5]): Active
- MIC (Nakaseomyces glabratus): > 80 µM
- Activity (Candida albicans [6]): Active
- fold change (FC) (Candida albicans [7]): 3.44
- fold change (FC) (Candida albicans [8]): 2.16
- MIC (Candida albicans [9]): 5 µM (≈ 2.18 µg/mL)
- MIC (Magnusiomyces capitatus [10]): 10 µM (≈ 4.36 µg/mL)
- MIC (Candida parapsilosis [11]): 40 µM (≈ 17.4 µg/mL)
- MIC (Candida albicans [12]): 5 µM (≈ 2.18 µg/mL)
- fold change (FC) (Candida albicans [13]): 2.58
- MIC (Candida albicans [14]): 5 µM (≈ 2.18 µg/mL)
- fold change (FC) (Candida albicans [15]): 5.88
- Activity (Candida albicans [16]): Active
- Ratio (Pichia kudriavzevii [17]): 8
- MIC (Candida parapsilosis [18]): 10 µM (≈ 4.36 µg/mL)
- MIC (Pichia kudriavzevii [19]): 80 µM (≈ 34.9 µg/mL)
- MIC (Pichia kudriavzevii [20]): 10 µM (≈ 4.36 µg/mL)
- Activity (Candida albicans [21]): Active
- MIC (Candida albicans [22]): 5 µM (≈ 2.18 µg/mL)
- fold change (FC) (Candida albicans [23]): 2.28
- Ratio (Candida tropicalis [24]): 2
- MIC (Candida albicans [25]): 5 µM (≈ 2.18 µg/mL)
- inhibition at 20 µM (Candida tropicalis [26]): 99.9%
- Ratio (Candida parapsilosis [27]): 8
- Activity (Magnusiomyces capitatus [28]): Active
- MIC (Candida parapsilosis [29]): 40 µM (≈ 17.4 µg/mL)
- fold change (FC) (Candida albicans [30]): 3.75
- fold change (FC) (Candida albicans [31]): 5.3
- fold change (FC) (Candida albicans [32]): 3.07
- MIC (Candida parapsilosis [33]): 80 µM (≈ 34.9 µg/mL)
- fold change (FC) (Candida albicans [34]): 2.39
- MIC [35]: 10 µM (≈ 4.36 µg/mL)
